GPR7 antag – GPR7 receptor antagonists, primary screen, cell-based, fluorescence, single concentration; Neuropeptides B/W receptor type 1 (Homo sapiens), P48145; GPR7-expressing cells, fluorescence antagonist assay; inhibition, % at 4.4 µM; 290,000 tested, 1.1% active; in the data active = inhibition above about 16%, passing the limit was not always enough;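 also: cells stimulated with the agonist NPW; 0% = agonist with vehicle and 100% = vehicle without agonist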
Target sequence (P48145 whole entry, looked up): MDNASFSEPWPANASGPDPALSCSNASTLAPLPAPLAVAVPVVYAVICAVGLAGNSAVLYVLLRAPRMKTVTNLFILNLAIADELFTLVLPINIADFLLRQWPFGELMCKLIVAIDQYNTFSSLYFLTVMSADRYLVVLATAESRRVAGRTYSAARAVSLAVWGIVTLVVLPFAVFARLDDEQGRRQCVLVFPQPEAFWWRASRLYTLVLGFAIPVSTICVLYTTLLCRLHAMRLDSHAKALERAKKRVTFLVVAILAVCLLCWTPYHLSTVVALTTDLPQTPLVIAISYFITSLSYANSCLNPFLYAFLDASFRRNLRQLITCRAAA
TAAR1 ag – human TAAR1 agonists, primary screen, Fluo-8 calcium fluorescence, CHO RD-HGA16 cells | Trace amine-associated receptor 1 (Homo sapiens), Q96RJ0 | vehicle wells 0%, saturating PEA agonist 100% | activation, % at 3 µM | 360,000 tested, 0.99% active | AID 624467, 2012;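 active = activation above the mean activation of all test compounds in the run plus 3 SD, cut at about 38% in these data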
Target sequence (Q96RJ0 whole entry, looked up): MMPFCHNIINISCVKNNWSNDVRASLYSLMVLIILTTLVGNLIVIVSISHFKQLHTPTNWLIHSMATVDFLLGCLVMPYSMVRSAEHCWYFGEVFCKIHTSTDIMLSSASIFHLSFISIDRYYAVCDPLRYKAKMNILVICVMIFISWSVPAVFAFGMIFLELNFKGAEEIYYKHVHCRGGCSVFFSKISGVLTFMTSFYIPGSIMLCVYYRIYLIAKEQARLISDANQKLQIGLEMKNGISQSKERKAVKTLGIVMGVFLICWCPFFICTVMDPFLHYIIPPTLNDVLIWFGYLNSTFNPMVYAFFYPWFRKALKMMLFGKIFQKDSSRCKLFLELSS
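Assay system – CHO-derived RD-HGA16 cells with stable Gα16 and human TAAR1 · Compound dosing – one-point dosing at 3 µM (nominal) · Incubation – 17-24 h seeding, 75 min 37 °C dye, 30 min RT · Measured by – kinetic Fluo-8 calcium fluorescence · Control set – DMSO vehicle as 0%, PEA at EC100 as 100% · Repeats – single well for each compound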
OX1R antag-1 – antagonists of human orexin 1 receptor (OX1R). Orexin/Hypocretin receptor type 1 (Homo sapiens), O43613. OX1R-expressing cells, FRET antagonist read-out. inhibition, % at 6.6 µM. 330,000 tested, 1.8% active; in the data active = inhibition mostly above about 38%, no sharp cut-off; inactive = mostly below about 40%;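 also: 0% = agonist challenge alone and 100% = reference antagonist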
CHO parental Ca – ATP-evoked calcium signal inhibitors, parental CHO, primary screen, counter-screen for OX1R antagonist project, cell-based, fluorescence, Fluo-8 calcium dye | parental CHO-K1, ATP-induced calcium, Fluo-8 fluorescence | inhibition, % at 5.6 µM | 330,000 tested, 0.63% active | AID 463079, 2010;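 active = inhibition above that plate's mean sample inhibition plus 3 SD, cut at about 26% in these data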;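 also: 0% = ATP-challenged DMSO wells and 100% = DMSO wells without ATP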
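Assay system: parental CHO cells; Read-out basis: percent inhibition of ATP-evoked calcium rise, normalized to controls; Benchmarks: ATP and no-ATP DMSO wells; Compound dosing: single nominal dose of 5.6 µM per compound; Signal: Fluo-8 calcium dye fluorescence; Also added: ATP as calcium-mobilizing challenge; Repeats: singlicate.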
OX1R antag-2 – OX1R (HCRTR1) antagonists, primary screen, fluorescence, CHO/OX1R cells, Fluo-8 calcium, orexin A. inhibition, % at 5 µM. 330,000 tested, 0.43% active. Fluo-8 calcium fluorescence. AID 434989, 2010. Orexin/Hypocretin receptor type 1 (Homo sapiens), O43613;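 active = inhibition above its plate's threshold, mean inhibition of all tested compounds on the plate plus 3 SD, cut at about 37% in these data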;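 also: 0% = orexin A challenge wells and 100% = SB-334867-A antagonist wells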
TAAR1 antagonist – human TAAR1 antagonists, primary screen, Fluo-8 calcium fluorescence, CHO RD-HGA16 cells; AID 624466, 2012; inhibition, % at 3 µM; 360,000 tested, 1.5% active; Trace amine-associated receptor 1 (Homo sapiens), Q96RJ0; antagonist;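 active = inhibition above a per-plate cutoff, the mean inhibition of test compounds on that plate plus 3 SD, cut at about 49% in these data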;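 also: 0% = DMSO plus EC80 beta-PEA response and 100% = DMSO alone without agonist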
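Assay system: CHO-derived RD-HGA16 cells stably expressing human TAAR1 plus Gα16. Timing: 140 s kinetic read after compound, 140 s after agonist. Technique: kinetic Fluo-8 calcium fluorescence measurement. Measure: % inhibition of agonist calcium response.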
TAAR1 nonsel count – nonselective antagonists in TAAR1 counter-screen cells, counter-screen for hTAAR1 antagonist project, cell-based, fluorescence, calcium. 2,400 tested, 77% active. inhibition, % at 3 µM. counterscreen cell line, antagonist mode. shares compounds with TAAR1 antagonist; in the data active = inhibition above about 22%;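 also: CHO-Ga16 host cells stimulated with ATP at an EC80 level; 0% = agonist EC80 plus vehicle and 100% = vehicle without agonist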
TAAR1 antag conf – human TAAR1 antagonists, retest of hits, confirmation, cell-based, fluorescence; inhibition, % at 3 µM; 2,400 tested, 40% active; TAAR1-expressing cells, fluorescence antagonist read-out; shares compounds with TAAR1 antagonist; AID 651785, 2012; in the data active = inhibition above about 49%;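 also: CHO-Ga16 host cells challenged with agonist PEA near its EC80; 0% = agonist at EC80 plus vehicle and 100% = vehicle with no agonist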
Ga16 nonsel ag – calcium activation in Ga16-expressing cells, counter-screen for TAAR1 antagonist project, cell-based, fluorescence. 2,400 tested, 18% active. agonist counterscreen. shares compounds with TAAR1 antagonist. activation, % at 3 µM; in the data active = activation above about 12%;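 also: 0% = vehicle wells and 100% = saturating stimulus response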
TAAR1 ag counter – TAAR1 activation by candidate antagonists – cell-based, fluorescence, counter-screen for TAAR1 antagonist project | hTAAR1 cell line, agonist mode | activation, % at 3 µM | shares compounds with TAAR1 antagonist | 2,400 tested, 2% active; in the data active = activation above about 37%;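 also: CHO cells stably expressing TAAR1 with calcium dye readout; 0% = DMSO vehicle and 100% = full agonist response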
Starred values were filed as active, the others as inactive. In the library only some 4.6% were active in any assay of this set; here they are far more common.

`CCc1cccc(NC(=O)CCC(=O)N2CCSc3ccccc32)c1` gave GPR7 antag -8, TAAR1 ag 8, OX1R antag-1 17, CHO parental Ca -4, OX1R antag-2 3, TAAR1 antagonist 60*, TAAR1 nonsel count 21, TAAR1 antag conf 40, Ga16 nonsel ag 6 and TAAR1 ag counter 10.
`O=C(NNC(=S)NC(=O)c1ccccc1[N+](=O)[O-])c1ccccc1[N+](=O)[O-]` gave GPR7 antag -6, TAAR1 ag 0, OX1R antag-1 15, CHO parental Ca -6, OX1R antag-2 0 and TAAR1 antagonist -5.
Screening CCOc1cc(/C=N/NC(N)=O)cc(Br)c1OCC(=O)Nc1cccc2ccccc12 returned GPR7 antag 0, TAAR1 ag 37, OX1R antag-1 53, CHO parental Ca 15, OX1R antag-2 -21, TAAR1 antagonist 66*, TAAR1 nonsel count 31*, TAAR1 antag conf 55*, Ga16 nonsel ag 14* and TAAR1 ag counter 17.
`Cc1ccc(S(=O)(=O)N(C)CC(=O)N(C)CCOc2ccccc2)cc1` gave TAAR1 ag 1 and TAAR1 antagonist -6.
Cc1nn(C)cc1C(C(=O)NC1CCCCC1)N(C(=O)Cc1cccs1)c1ccc(Cl)cc1 (stereo not given) was read as GPR7 antag -12, TAAR1 ag 29, OX1R antag-1 14, CHO parental Ca -14, OX1R antag-2 -20, TAAR1 antagonist 61*, TAAR1 nonsel count 30*, TAAR1 antag conf 53*, Ga16 nonsel ag 13* and TAAR1 ag counter 23.
CC(Sc1nnc(-c2cccnc2)n1C)C(=O)N1CCOCC1 (stereo not given) was read as TAAR1 ag 1, OX1R antag-1 9, CHO parental Ca -11, OX1R antag-2 -2 and TAAR1 antagonist -7.
For CCC(CC)C(=O)Nc1nnc(S(=O)(=O)N2CCCc3ccccc32)s1 the results were GPR7 antag -10, TAAR1 ag 2, OX1R antag-1 3, CHO parental Ca -8, OX1R antag-2 -14 and TAAR1 antagonist 10.
For O=C(NCC1CCCCC1)c1ccc([N+](=O)[O-])cc1 the results were GPR7 antag -4, TAAR1 ag 2, OX1R antag-1 27, CHO parental Ca 2, OX1R antag-2 -10 and TAAR1 antagonist 1.
For CCCCN(C(=O)CC1CCCCC1)c1c(N)n(CC(C)C)c(=O)[nH]c1=O the results were TAAR1 ag 18, OX1R antag-1 10, CHO parental Ca -1, OX1R antag-2 4 and TAAR1 antagonist -18.
CC(=O)Nc1ccc(S(=O)(=O)N2CCc3c(Cl)cccc3C2)cc1 was read as GPR7 antag -3, TAAR1 ag 7, OX1R antag-1 18, CHO parental Ca 9, OX1R antag-2 -17 and TAAR1 antagonist 15.
For COc1ccc(C(=O)Nc2ccccc2C(=O)O)cc1Cl the results were GPR7 antag 6, TAAR1 ag 15, OX1R antag-1 18, CHO parental Ca 3, OX1R antag-2 -2 and TAAR1 antagonist -32.
Cc1ccc(C)c(N2CCN(C(=O)CCCOc3cc(=O)n(C)c4ccccc34)CC2)c1 was read as GPR7 antag -11, TAAR1 ag 25, OX1R antag-1 18, CHO parental Ca -14, OX1R antag-2 -19, TAAR1 antagonist 54*, TAAR1 nonsel count 39*, TAAR1 antag conf 56*, Ga16 nonsel ag 13* and TAAR1 ag counter 16.
CN(C)c1cc(Nc2ccc(O)cc2)c([N+](=O)[O-])c2nonc12 was read as GPR7 antag -22, TAAR1 ag 0, OX1R antag-1 43, CHO parental Ca -12, OX1R antag-2 -24 and TAAR1 antagonist -2.
Screening CCOC(=O)c1cc(-c2ccc(Cl)cc2)nc2c1c(C)nn2CCC#N returned GPR7 antag 3, TAAR1 ag 5, OX1R antag-1 29, CHO parental Ca -8, OX1R antag-2 -27 and TAAR1 antagonist 19.
Screening c1ccc(-c2cc(-c3ccccc3)ncn2)cc1 returned TAAR1 ag 7, OX1R antag-1 3, CHO parental Ca -6, OX1R antag-2 2 and TAAR1 antagonist -28.
For O=C(CSc1ccc(-c2cccs2)nn1)Nc1ccccc1 the results were GPR7 antag -10, TAAR1 ag 4, OX1R antag-1 22, CHO parental Ca 1, OX1R antag-2 -7 and TAAR1 antagonist -19.
Screening CCN(c1ccccc1)S(=O)(=O)c1ccc(C(=O)N2CC(C)CC(C)C2)cc1 (stereo not given) returned TAAR1 ag 0, OX1R antag-1 20, CHO parental Ca -3, OX1R antag-2 -13 and TAAR1 antagonist -5.
Screening Cc1c(-c2ccccc2)oc2c(C(=O)OCC(=O)Nc3cccc(F)c3)cccc2c1=O returned GPR7 antag -6, TAAR1 ag 12, OX1R antag-1 30, CHO parental Ca -21, OX1R antag-2 -30, TAAR1 antagonist 63*, TAAR1 nonsel count 33*, TAAR1 antag conf 64*, Ga16 nonsel ag 8 and TAAR1 ag counter 3.
Screening CC1(C(=O)NS(=O)(=O)Cc2ccccc2)CCN1C(=O)Cc1ccccc1 (stereo not given) returned TAAR1 ag 2 and TAAR1 antagonist -3.
For COc1ccc(CCNc2oc(COc3ccc(Br)cc3)nc2C#N)cc1OC the results were GPR7 antag -1, TAAR1 ag 5, OX1R antag-1 24, CHO parental Ca 25, OX1R antag-2 5, TAAR1 antagonist 93*, TAAR1 nonsel count 47*, TAAR1 antag conf 65*, Ga16 nonsel ag 9 and TAAR1 ag counter 4.

Compound activity as filed in PubChem.
